Laboratory results: ChEMBL document CHEMBL1125812, “Synthesis of two cyclopentenyl-3-deazapyrimidine carbocyclic nucleosides related to cytidine and uridine” (1991)

Assays:
Type in all cases: functional
Conditions in all cases: Mus musculus
[1] = tested on: L1210; test: Compound was evaluated for the ability to inhibit L1210 tumor cell growth a concentration of 10 uM
How it was run: (§1)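 L1210 cells seeded at 0.15 × 10^5 cells/mL in Fisher's medium with 10% heat-inactivated horse serum. Drug exposure was continuous for 48 h, and cell number was counted with a Coulter counter. Percent inhibition was calculated relative to untreated control cultures, which reached 4.5 × 10^5 cells/mL.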

[2] = tested on: L1210; test: Compound was evaluated for the ability to inhibit L1210 tumor cell growth a concentration of 1 uM; how it was run: as §1
[3] = tested on: L1210; test: Compound was evaluated for the ability to inhibit L1210 tumor cell growth a concentration of 100 uM; how it was run: as §1
[4] = tested on: L1210; test: Compound was evaluated for the ability to inhibit L1210 tumor cell growth a concentration of 1000 uM; how it was run: as §1

Row | Structure (SMILES) | inhibition at 10 µM [1] [%] | inhibition at 1 µM [2] [%] | inhibition at 100 µM [3] [%] | inhibition at 1000 µM [4] [%]
1 | Nc1ccn([C@@H]2C=C(CO)[C@@H](O)[C@H]2O)c(=O)n1 | 93 | 93 | 93 | –
2 | Nc1ccn([C@@H]2C=C(CO)[C@@H](O)[C@H]2O)c(=O)c1 | 0 | 0 | 0 | 15
3 | O=c1cc(O)ccn1[C@@H]1C=C(CO)[C@@H](O)[C@H]1O | 45 | 8 | 66 | 75
